In brackets after ≈: the same amount, converted by molar mass.
Legend:
UGT1A9 = UGT1A9 (Homo sapiens, UniProt O60656); experiment: Inhibition of human UGT1A9 assessed as residual enzyme activity at 10 uM relative to control; assay type: ADME; details: read-out: Activity
[1] = target: T1, Amine oxidase [flavin-containing] B (Homo sapiens, UniProt P27338); experiment: Inhibition of monoamino oxidase B (unknown origin) at 10 uM
T1 sequence (P27338 whole entry): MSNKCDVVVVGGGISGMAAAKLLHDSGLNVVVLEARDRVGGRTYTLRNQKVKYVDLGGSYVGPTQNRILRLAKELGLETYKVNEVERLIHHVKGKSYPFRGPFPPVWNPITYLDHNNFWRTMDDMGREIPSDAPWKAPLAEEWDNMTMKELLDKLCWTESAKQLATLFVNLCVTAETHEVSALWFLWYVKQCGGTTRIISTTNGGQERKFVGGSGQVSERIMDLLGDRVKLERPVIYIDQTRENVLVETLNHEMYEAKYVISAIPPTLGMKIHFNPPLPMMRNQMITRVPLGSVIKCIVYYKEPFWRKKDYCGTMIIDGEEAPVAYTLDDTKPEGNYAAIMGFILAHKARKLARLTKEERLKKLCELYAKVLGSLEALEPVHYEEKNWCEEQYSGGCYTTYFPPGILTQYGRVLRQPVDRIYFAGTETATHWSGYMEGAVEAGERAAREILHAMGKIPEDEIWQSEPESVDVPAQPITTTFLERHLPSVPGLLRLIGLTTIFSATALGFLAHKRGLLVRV

[2] = Protein binding in human plasma assessed as bound fraction; assay type: ADME, cell-free; details: read-out: PPB (converted)
Method in brief: (§1)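 Binding measured in 100% plasma; reported as fraction bound.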

[3] = system: UDP-glucuronosyltransferases (UGTs); experiment: Drug metabolism assessed as human UGT-mediated metabolism by measuring intrinsic clearance; assay type: ADME, protein assay
[4] = Half life in human hepatocytes; assay type: ADME, cell-based, Hepatocyte
Method in brief: (§2)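 Metabolic stability of the dihydrodiols measured in vitro with mouse and human liver S9 fractions and with mouse and human hepatocytes; half-life from substrate depletion.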

[5] = Inhibition of adenosine transporter (unknown origin) at 10 uM; assay type: ADME; details: human
[6] = Lipophilicity, logD of the compound at pH 7.4; assay type: physicochemical; details: buffer
[7] = Retention time in beta-naphthoflavone/phenobarbital-induced rat liver S9 fraction at 100 ug/ml in presence of NADPH measured after 4 hrs by UV-Vis spectroscopy; assay type: ADME, subcellular; details: s9, 4 h
[8] = target: Solute carrier organic anion transporter family member 1B3 (Homo sapiens, UniProt Q9NPD5); experiment: Inhibition of OATP1B3 (unknown origin); assay type: ADME
Sequence of Solute carrier organic anion transporter family member 1B3 (Q9NPD5 whole entry): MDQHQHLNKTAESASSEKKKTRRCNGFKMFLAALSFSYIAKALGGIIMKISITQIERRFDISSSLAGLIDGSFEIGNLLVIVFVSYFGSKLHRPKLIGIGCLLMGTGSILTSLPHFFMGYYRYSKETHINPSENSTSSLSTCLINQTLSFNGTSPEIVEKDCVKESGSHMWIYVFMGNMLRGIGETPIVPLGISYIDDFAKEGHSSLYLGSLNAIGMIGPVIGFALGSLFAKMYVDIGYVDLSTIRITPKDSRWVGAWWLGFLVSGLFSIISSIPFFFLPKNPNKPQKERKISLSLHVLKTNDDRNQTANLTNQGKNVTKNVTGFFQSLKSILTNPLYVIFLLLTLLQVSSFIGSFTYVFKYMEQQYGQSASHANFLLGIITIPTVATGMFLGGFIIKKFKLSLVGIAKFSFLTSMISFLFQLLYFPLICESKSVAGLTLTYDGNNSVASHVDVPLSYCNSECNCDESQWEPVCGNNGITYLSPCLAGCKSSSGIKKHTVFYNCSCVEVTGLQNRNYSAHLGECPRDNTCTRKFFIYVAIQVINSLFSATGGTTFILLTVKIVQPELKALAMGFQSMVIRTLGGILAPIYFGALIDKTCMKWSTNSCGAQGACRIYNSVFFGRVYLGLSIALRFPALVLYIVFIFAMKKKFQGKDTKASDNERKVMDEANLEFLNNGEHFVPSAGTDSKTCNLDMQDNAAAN

[9] = Retention time in human plasma by LC-MS/MS analysis; assay type: ADME, cell-free
[10] = target: Multidrug and toxin extrusion protein 1 (Homo sapiens, UniProt Q96FL8); experiment: Inhibition of MATE1 (unknown origin); assay type: ADME
Sequence of Multidrug and toxin extrusion protein 1 (Q96FL8 whole entry): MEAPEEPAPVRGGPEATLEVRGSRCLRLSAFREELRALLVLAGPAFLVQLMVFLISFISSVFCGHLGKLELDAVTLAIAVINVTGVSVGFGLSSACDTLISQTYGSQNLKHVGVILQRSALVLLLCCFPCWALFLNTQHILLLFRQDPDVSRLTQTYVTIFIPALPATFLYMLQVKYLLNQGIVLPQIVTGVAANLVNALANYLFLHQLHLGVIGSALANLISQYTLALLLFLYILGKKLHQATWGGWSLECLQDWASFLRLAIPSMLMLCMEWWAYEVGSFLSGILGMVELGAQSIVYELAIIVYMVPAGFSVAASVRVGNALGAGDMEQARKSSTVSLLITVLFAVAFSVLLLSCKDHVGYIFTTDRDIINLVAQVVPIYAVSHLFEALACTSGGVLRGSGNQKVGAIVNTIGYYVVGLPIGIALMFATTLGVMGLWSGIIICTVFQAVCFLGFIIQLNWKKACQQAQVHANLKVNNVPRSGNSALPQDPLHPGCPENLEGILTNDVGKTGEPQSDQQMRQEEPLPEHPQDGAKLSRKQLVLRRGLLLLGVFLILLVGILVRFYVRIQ

[11] = Retention time in beta-naphthoflavone/phenobarbital-induced rat liver S9 fraction at 100 ug/ml in presence of NADPH by LC-MS/MS analysis; assay type: ADME, subcellular
[12] = Half life in mouse hepatocytes; assay type: ADME, cell-based, Hepatocyte; method in brief: as §2
[13] = Kinetic aqueous solubility of the compound; assay type: physicochemical; details: buffer; read-out: Kinetic_solubility
[14] = Intrinsic clearance in mouse liver S9 fraction; assay type: ADME, subcellular; details: read-out: CLH
[15] = target: Solute carrier organic anion transporter family member 1B1 (Homo sapiens, UniProt Q9Y6L6); experiment: Inhibition of OATP1B1 (unknown origin); assay type: ADME
Sequence of Solute carrier organic anion transporter family member 1B1 (Q9Y6L6 whole entry): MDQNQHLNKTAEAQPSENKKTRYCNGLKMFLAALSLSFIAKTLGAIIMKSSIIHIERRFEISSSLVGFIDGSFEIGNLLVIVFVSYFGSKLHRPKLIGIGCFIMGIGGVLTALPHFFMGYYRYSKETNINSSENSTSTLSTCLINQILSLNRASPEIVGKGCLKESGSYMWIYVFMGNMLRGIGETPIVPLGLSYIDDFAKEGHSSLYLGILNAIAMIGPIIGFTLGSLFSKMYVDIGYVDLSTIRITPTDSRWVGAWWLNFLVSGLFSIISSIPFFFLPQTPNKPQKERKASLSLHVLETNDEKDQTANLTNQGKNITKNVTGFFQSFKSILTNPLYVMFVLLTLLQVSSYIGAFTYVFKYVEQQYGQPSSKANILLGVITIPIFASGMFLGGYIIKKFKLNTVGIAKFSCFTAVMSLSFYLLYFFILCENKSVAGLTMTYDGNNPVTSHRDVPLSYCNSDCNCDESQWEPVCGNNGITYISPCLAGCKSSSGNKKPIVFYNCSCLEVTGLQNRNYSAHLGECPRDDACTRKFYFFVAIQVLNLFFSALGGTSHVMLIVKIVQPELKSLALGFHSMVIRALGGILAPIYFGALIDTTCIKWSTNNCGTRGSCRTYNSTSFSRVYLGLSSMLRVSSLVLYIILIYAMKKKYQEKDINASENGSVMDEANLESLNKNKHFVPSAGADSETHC

[16] = Inhibition of adenosine transporter (unknown origin); assay type: ADME, Homo sapiens
[17] = target: T1, Amine oxidase [flavin-containing] B; experiment: Inhibition of monoamino oxidase B (unknown origin)
[18] = Half life in mouse liver S9 fraction; assay type: ADME, subcellular; method in brief: as §2
[19] = Intrinsic clearance in mouse hepatocytes; assay type: ADME, cell-based, Hepatocyte
[20] = target: UDP-glucuronosyltransferase 1A4 (Homo sapiens, UniProt P22310); experiment: Drug metabolism assessed as human UGT1A4-mediated metabolism by measuring intrinsic clearance; assay type: ADME; details: recombinant enzyme
Sequence of UDP-glucuronosyltransferase 1A4 (P22310 whole entry): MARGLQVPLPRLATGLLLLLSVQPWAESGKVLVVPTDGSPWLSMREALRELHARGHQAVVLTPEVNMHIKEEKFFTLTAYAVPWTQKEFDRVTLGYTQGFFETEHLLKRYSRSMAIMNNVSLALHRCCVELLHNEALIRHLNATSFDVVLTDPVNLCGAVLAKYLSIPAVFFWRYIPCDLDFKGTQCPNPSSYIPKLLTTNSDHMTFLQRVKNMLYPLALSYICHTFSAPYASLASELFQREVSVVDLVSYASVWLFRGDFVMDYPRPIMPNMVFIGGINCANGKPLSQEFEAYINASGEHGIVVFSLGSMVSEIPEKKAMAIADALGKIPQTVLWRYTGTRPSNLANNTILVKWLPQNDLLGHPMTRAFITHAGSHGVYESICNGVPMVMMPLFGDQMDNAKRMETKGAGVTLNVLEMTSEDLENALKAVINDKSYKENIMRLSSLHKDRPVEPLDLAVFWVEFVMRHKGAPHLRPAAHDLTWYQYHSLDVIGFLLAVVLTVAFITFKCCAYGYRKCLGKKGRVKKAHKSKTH

[21] = Protein binding in mouse plasma assessed as bound fraction; assay type: ADME, cell-free; method in brief: as §1
[22] = Permeability at pH 7.4 by PAMPA; assay type: ADME; details: read-out: permeability
UGT1A3 = UGT1A3 (Homo sapiens, UniProt P35503); experiment: Inhibition of human UGT1A3 assessed as residual enzyme activity at 10 uM relative to control; assay type: ADME; details: read-out: Activity
Sequence of UGT1A3 (P35503 whole entry): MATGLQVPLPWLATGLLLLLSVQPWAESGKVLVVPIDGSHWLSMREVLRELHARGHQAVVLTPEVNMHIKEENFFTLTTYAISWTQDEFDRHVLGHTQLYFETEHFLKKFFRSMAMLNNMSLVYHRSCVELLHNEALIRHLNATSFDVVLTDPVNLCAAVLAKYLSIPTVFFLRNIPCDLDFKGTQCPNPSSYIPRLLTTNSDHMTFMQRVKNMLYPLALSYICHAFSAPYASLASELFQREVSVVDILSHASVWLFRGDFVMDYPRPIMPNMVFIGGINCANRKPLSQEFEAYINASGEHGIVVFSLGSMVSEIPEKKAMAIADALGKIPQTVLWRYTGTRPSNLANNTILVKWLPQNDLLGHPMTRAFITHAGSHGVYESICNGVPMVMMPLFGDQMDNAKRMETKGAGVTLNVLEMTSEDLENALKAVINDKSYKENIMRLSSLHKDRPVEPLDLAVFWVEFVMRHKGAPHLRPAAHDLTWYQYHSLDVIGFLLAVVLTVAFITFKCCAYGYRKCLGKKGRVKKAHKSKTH

[23] = Half life in human liver S9 fraction; assay type: ADME, subcellular; method in brief: as §2
[24] = target: Broad substrate specificity ATP-binding cassette transporter ABCG2 (Homo sapiens, UniProt Q9UNQ0); experiment: Inhibition of BCRP (unknown origin); assay type: ADME
Sequence of Broad substrate specificity ATP-binding cassette transporter ABCG2 (Q9UNQ0 whole entry): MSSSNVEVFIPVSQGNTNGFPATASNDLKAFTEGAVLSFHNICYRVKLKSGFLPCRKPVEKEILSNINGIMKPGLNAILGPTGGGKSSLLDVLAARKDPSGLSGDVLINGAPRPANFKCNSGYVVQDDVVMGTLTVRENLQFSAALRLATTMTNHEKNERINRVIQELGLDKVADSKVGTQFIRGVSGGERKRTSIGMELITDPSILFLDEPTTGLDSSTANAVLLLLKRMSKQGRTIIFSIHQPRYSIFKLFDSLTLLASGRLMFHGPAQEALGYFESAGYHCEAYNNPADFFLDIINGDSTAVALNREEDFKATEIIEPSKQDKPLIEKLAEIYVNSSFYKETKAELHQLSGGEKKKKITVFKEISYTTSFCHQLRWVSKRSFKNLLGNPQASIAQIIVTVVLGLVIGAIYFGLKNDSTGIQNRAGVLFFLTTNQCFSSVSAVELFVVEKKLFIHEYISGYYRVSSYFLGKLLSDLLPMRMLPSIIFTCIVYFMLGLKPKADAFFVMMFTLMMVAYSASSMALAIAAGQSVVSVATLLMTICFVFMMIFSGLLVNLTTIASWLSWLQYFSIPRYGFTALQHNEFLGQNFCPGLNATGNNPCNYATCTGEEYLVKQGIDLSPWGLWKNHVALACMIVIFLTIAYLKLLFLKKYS

[25] = Intrinsic clearance in human hepatocytes; assay type: ADME, cell-based, Hepatocyte
[26] = Intrinsic clearance in human liver S9 fraction; assay type: ADME, subcellular; details: read-out: CLH
[27] = Drug level in beta-naphthoflavone/phenobarbital-induced rat liver S9 fraction treated with 100 ug/ml Ezutromid-1 assessed as compound formation in presence of NADPH measured after 4 hrs by UV-Vis spectroscopy; assay type: ADME, subcellular; details: s9, 4 h

Sequence of UGT1A9 (O60656 whole entry): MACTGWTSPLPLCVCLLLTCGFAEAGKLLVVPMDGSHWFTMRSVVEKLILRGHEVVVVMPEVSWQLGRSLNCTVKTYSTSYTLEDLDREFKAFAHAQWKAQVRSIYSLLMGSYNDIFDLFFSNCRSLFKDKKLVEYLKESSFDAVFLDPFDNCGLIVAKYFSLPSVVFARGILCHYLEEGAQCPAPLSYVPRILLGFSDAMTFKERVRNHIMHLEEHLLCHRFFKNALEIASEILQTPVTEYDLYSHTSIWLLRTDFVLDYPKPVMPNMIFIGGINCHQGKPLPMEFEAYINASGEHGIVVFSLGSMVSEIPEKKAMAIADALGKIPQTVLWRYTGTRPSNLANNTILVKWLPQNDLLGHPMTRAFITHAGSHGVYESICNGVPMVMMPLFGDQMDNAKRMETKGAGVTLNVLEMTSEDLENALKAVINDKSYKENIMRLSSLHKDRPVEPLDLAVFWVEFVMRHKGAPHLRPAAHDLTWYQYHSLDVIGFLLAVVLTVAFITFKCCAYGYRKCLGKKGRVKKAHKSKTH

activity at 10 µM (UGT1A9): 12%
inhibition (INH) [1]: Active
fraction unbound [2]: 0.363
CL [3]: < 5.8 µL/min/pmol
half-life [4]: 85 min
inhibition (INH) [5]: Active
logD [6]: 2.04
Retention time [7]: 26.7 min
inhibition (INH) [8]: Active
Retention_time [9]: 8.1 min
Retention_time [11]: 8.2 min
half-life [12]: 7 min
solubility kinetic [13]: 96 µM (≈ 35.7 µg/mL)
microsomal CLint [14]: 35 µL/min/mg
inhibition (INH) [15]: Active
IC50 [16]: 3.9 µM
IC50 [17]: 4 µM
half-life [18]: 39 min
CLH [19]: 98 µL/min/mg
CL [20]: < 2.9 µL/min/pmol
PPB [21]: Not Active
Papp [22]: 33.3 ×10⁻⁶ cm/s
activity at 10 µM (UGT1A3): 62%
half-life [23]: > 138 min
inhibition (INH) [24]: Active
CLH [25]: 8 µL/min/mg
microsomal CLint [26]: < 10 µL/min/mg
Drug uptake [27]: Metabolite_Detected
Structure (SMILES): CCS(=O)(=O)c1ccc2oc(-c3ccc4c(c3)C=C[C@H](O)[C@H]4O)nc2c1
IC50 [10]: 10 µM

From ChEMBL document CHEMBL4376826 (J Med Chem, 2020)
